ChEMBL document CHEMBL3124882, “Semi-synthesis of acylated triterpenes from olive-oil industry wastes for the development of anticancer and anti-HIV agents” (Eur J Med Chem, 2014)
Active and inactive are the calls of the source. The calls are words filed in the database; no cut-off is given here.

What was measured:
Protease = Protease (Human immunodeficiency virus 1, UniProt Q9YQ12); experiment: Inhibition of HIV1 recombinant protease expressed in Escherichia coli using Abz-Ala-Arg-Val-Nle-Tyr(NO2)-Glu-Ala-Nle-NH2 as substrate by FRET assay
B16-F10 [1] = experiment: Induction of ROS generation in mouse B16F10 cells at IC50 to 2 X IC50 after 72 hrs by rhodamine123/propidium iodide staining-based FACS analysis; assay type: functional, cell-based
Method in brief: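 B16F10 cells, 11·10^4 per well, treated 72 h at IC50 or 2×IC50, then given fresh medium with dihydrorhodamine 123 at a final 5 µg/mL for 30 min. Cells washed, resuspended in PBS and read by flow cytometry for Rh123 and PI fluorescence (excitation 500 nm, emission 536 nm). Rh123+ cells scored ROS-positive regardless of PI. Three experiments in duplicate, mean ± S.E.M.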

B16-F10 [2] = experiment: Induction of apoptosis in mouse B16F10 cells assessed as necrotic cells at 2 X IC50 after 72 hrs by annexin V-FITC/propidium iodide staining-based FACS analysis (reference value: 4.0 +/- 0.6%); assay type: functional
B16-F10 [3] = experiment: Induction of apoptosis in mouse B16F10 cells assessed as necrotic cells at IC50 after 72 hrs by annexin V-FITC/propidium iodide staining-based FACS analysis (reference value: 4.0 +/- 0.6%); assay type: functional
B16-F10 [4] = experiment: Induction of apoptosis in mouse B16F10 cells assessed as total apoptotic cells at 2 X IC50 after 72 hrs by annexin V-FITC/propidium iodide staining-based FACS analysis (reference value: 13.7 +/- 2.7%); assay type: functional
B16-F10 [5] = experiment: Induction of apoptosis in mouse B16F10 cells assessed as total apoptotic cells at IC50 after 72 hrs by annexin V-FITC/propidium iodide staining-based FACS analysis (reference value: 13.7 +/- 2.7%); assay type: functional
B16-F10 [6] = experiment: Induction of apoptosis in mouse B16F10 cells assessed as late apoptotic cells at 2 X IC50 after 72 hrs by annexin V-FITC/propidium iodide staining-based FACS analysis (reference value: 9.8 +/- 2.2%); assay type: functional
B16-F10 [7] = experiment: Induction of apoptosis in mouse B16F10 cells assessed as late apoptotic cells at IC50 after 72 hrs by annexin V-FITC/propidium iodide staining-based FACS analysis (reference value: 9.8 +/- 2.2%); assay type: functional
B16-F10 [8] = experiment: Induction of apoptosis in mouse B16F10 cells assessed as early apoptotic cells at 2 X IC50 after 72 hrs by annexin V-FITC/propidium iodide staining-based FACS analysis (reference value: 3.9 +/- 0.4%); assay type: functional
B16-F10 [9] = experiment: Induction of apoptosis in mouse B16F10 cells assessed as early apoptotic cells at IC50 after 72 hrs by annexin V-FITC/propidium iodide staining-based FACS analysis (reference value: 3.9 +/- 0.4%); assay type: functional
B16-F10 [10] = experiment: Induction of apoptosis in mouse B16F10 cells assessed as normal cells at IC50 after 72 hrs by annexin V-FITC/propidium iodide staining-based FACS analysis (reference value: 77.9 +/- 1.5%); assay type: functional
B16-F10 [11] = experiment: Cytotoxicity against mouse B16F10 cells after 72 hrs by MTT assay; assay type: functional, cell-based; conditions: B16-F10, 72 h
Method in brief: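 B16F10 cells (DMEM, 2 mM glutamine, 10% heat-inactivated FCS, penicillin/streptomycin; subconfluent) seeded at 11·10^3 per well and exposed to 0–80 µg/mL for 72 h. Compounds were diluted from a 10 mg/mL stock in 50% DMSO/PBS. MTT 0.5 mg/mL for 2 h, formazan dissolved in DMSO, absorbance at 550 nm. Viability is relative to untreated controls; IC50 from four assays of six replicates, mean ± S.E.M.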

B16-F10 [12] = experiment: Induction of apoptosis in mouse B16F10 cells assessed as normal cells at 2 X IC50 after 72 hrs by annexin V-FITC/propidium iodide staining-based FACS analysis (reference value: 77.9 +/- 1.5%); assay type: functional

Chain of Protease (Q9YQ12 whole entry): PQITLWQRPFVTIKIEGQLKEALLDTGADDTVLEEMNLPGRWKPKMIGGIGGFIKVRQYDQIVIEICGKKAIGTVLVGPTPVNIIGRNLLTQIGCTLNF

## CCCCCCCCCCCC(=O)O[C@@H]1C[C@]2(C)[C@H]3CC=C4[C@@H]5CC(C)(C)CC[C@]5(C(=O)OCc5ccccc5)CC[C@@]4(C)[C@]3(C)CC[C@H]2C(C)(C)[C@H]1OC(=O)CCCCCCCCCCC
Protease
  IC50: 73 µM

## CC1(C)CC[C@]2(C(=O)OCc3ccccc3)CC[C@]3(C)C(=CC[C@@H]4[C@@]5(C)C[C@@H](OC(=O)CCC(=O)O)[C@H](O)C(C)(C)[C@@H]5CC[C@]43C)[C@@H]2C1
Protease
  IC50: 15.6 µM

## CC1(C)CC[C@]2(C(=O)OCc3ccccc3)CC[C@]3(C)C(=CC[C@@H]4[C@@]5(C)CC[C@H](OC(=O)CCCC(=O)O)C(C)(C)[C@@H]5CC[C@]43C)[C@@H]2C1
B16-F10 [1]
  Activity: inactive
B16-F10 [2]
  Activity: 1.6%
B16-F10 [3]
  Activity: 15.9%
B16-F10 [4]
  Activity: 90.4%
B16-F10 [5]
  Activity: 58.4%
B16-F10 [6]
  Activity: 24.6%
B16-F10 [7]
  Activity: 37.9%
B16-F10 [8]
  Activity: 65.8%
B16-F10 [9]
  Activity: 20.6%
B16-F10 [10]
  Activity: 25.8%
B16-F10 [11]
  IC50: 29.9 µM
B16-F10 [12]
  Activity: 8.1%

## CC1(C)CC[C@]2(C(=O)O)CC[C@]3(C)C(=CC[C@@H]4[C@@]5(C)C[C@@H](OC(=O)c6ccccc6C(=O)O)[C@H](O)C(C)(C)[C@@H]5CC[C@]43C)[C@@H]2C1
Protease
  IC50: 14.2 µM

## CC(C)(CC(=O)O)CC(=O)O[C@@H]1C[C@]2(C)[C@H]3CC=C4[C@@H]5CC(C)(C)CC[C@]5(C(=O)O)CC[C@@]4(C)[C@]3(C)CC[C@H]2C(C)(C)[C@H]1O
Protease
  IC50: 14.3 µM

## CC1(C)CC[C@]2(C(=O)O)CC[C@]3(C)C(=CC[C@@H]4[C@@]5(C)C[C@@H](OC(=O)CCC(=O)O)[C@H](OC(=O)CCC(=O)O)C(C)(C)[C@@H]5CC[C@]43C)[C@@H]2C1
Protease
  IC50: 1.9 µM

## CCCC(=O)O[C@@H]1C[C@]2(C)[C@H]3CC=C4[C@@H]5CC(C)(C)CC[C@]5(C(=O)OCc5ccccc5)CC[C@@]4(C)[C@]3(C)CC[C@H]2C(C)(C)[C@H]1O
Protease
  IC50: 226 µM

## CC(C)(CC(=O)O)CC(=O)O[C@@H]1C[C@]2(C)[C@H]3CC=C4[C@@H]5CC(C)(C)CC[C@]5(C(=O)O)CC[C@@]4(C)[C@]3(C)CC[C@H]2C(C)(C)[C@H]1OC(=O)CC(C)(C)CC(=O)O
Protease
  IC50: 27.5 µM

## CC1(C)CC[C@]2(C(=O)O)CC[C@]3(C)C(=CC[C@@H]4[C@@]5(C)CC[C@H](O)C(C)(C)[C@@H]5CC[C@]43C)[C@@H]2C1 [OLEANOLIC_ACID]
B16-F10 [2]
  Activity: 8.7%
B16-F10 [3]
  Activity: 10.1%
B16-F10 [4]
  Activity: 41.5%
B16-F10 [5]
  Activity: 44.6%
B16-F10 [6]
  Activity: 12.4%
B16-F10 [7]
  Activity: 28.2%
B16-F10 [8]
  Activity: 29.1%
B16-F10 [9]
  Activity: 16.4%
B16-F10 [10]
  Activity: 44.9%
B16-F10 [11]
  IC50: 106 µM
B16-F10 [12]
  Activity: 49.8%
Protease
  IC50: 57.7 µM

## CC(C)(CC(=O)O)CC(=O)O[C@H]1CC[C@]2(C)[C@H]3CC=C4[C@@H]5CC(C)(C)CC[C@]5(C(=O)O)CC[C@@]4(C)[C@]3(C)CC[C@H]2C1(C)C
Protease
  IC50: 0.7 µM

## CC1(C)CC[C@]2(C(=O)O)CC[C@]3(C)C(=CC[C@@H]4[C@@]5(C)CC[C@H](OC(=O)CCCC(=O)O)C(C)(C)[C@@H]5CC[C@]43C)[C@@H]2C1
Protease
  IC50: 0.56 µM

## CC1(C)CC[C@]2(C(=O)O)CC[C@]3(C)C(=CC[C@@H]4[C@@]5(C)C[C@@H](OC(=O)CCCC(=O)O)[C@H](OC(=O)CCCC(=O)O)C(C)(C)[C@@H]5CC[C@]43C)[C@@H]2C1
Protease
  IC50: 1.4 µM

## CCCC(=O)O[C@@H]1C[C@]2(C)[C@H]3CC=C4[C@@H]5CC(C)(C)CC[C@]5(C(=O)O)CC[C@@]4(C)[C@]3(C)CC[C@H]2C(C)(C)[C@H]1OC(=O)CCC
Protease
  IC50: 31.2 µM

## CC1(C)CC[C@]2(C(=O)O)CC[C@]3(C)C(=CC[C@@H]4[C@@]5(C)C[C@@H](OC(=O)CCCC(=O)O)[C@H](O)C(C)(C)[C@@H]5CC[C@]43C)[C@@H]2C1
Protease
  IC50: 3.2 µM

## CC1(C)CC[C@]2(C(=O)OCc3ccccc3)CC[C@]3(C)C(=CC[C@@H]4[C@@]5(C)C[C@@H](OC(=O)c6ccccc6C(=O)O)[C@H](OC(=O)c6ccccc6C(=O)O)C(C)(C)[C@@H]5CC[C@]43C)[C@@H]2C1
Protease
  IC50: 1.9 µM

## CC1(C)CC[C@]2(C(=O)OCc3ccccc3)CC[C@]3(C)C(=CC[C@@H]4[C@@]5(C)C[C@@H](OC(=O)CCCC(=O)O)[C@H](OC(=O)CCCC(=O)O)C(C)(C)[C@@H]5CC[C@]43C)[C@@H]2C1
Protease
  IC50: 3.9 µM

## CC1(C)CC[C@]2(C(=O)O)CC[C@]3(C)C(=CC[C@@H]4[C@@]5(C)C[C@@H](OC(=O)CCC(=O)O)[C@H](O)C(C)(C)[C@@H]5CC[C@]43C)[C@@H]2C1
Protease
  IC50: 3.5 µM

## CC1(C)CC[C@]2(C(=O)OCc3ccccc3)CC[C@]3(C)C(=CC[C@@H]4[C@@]5(C)CC[C@H](O)C(C)(C)[C@@H]5CC[C@]43C)[C@@H]2C1
B16-F10 [2]
  Activity: 4.1%
B16-F10 [3]
  Activity: 4.3%
B16-F10 [4]
  Activity: 41.6%
B16-F10 [5]
  Activity: 27.8%
B16-F10 [6]
  Activity: 18.6%
B16-F10 [7]
  Activity: 12.2%
B16-F10 [8]
  Activity: 23%
B16-F10 [9]
  Activity: 15.6%
B16-F10 [10]
  Activity: 67.9%
B16-F10 [11]
  IC50: 52.2 µM
B16-F10 [12]
  Activity: 54.3%

## CC1(C)CC[C@]2(C(=O)OCc3ccccc3)CC[C@]3(C)C(=CC[C@@H]4[C@@]5(C)C[C@@H](O)[C@H](O)C(C)(C)[C@@H]5CC[C@]43C)[C@@H]2C1 [BENZYL MASLINATE]
B16-F10 [2]
  Activity: 0.1%
B16-F10 [3]
  Activity: 0.3%
B16-F10 [4]
  Activity: 88.4%
B16-F10 [5]
  Activity: 94.7%
B16-F10 [6]
  Activity: 2.2%
B16-F10 [7]
  Activity: 10.6%
B16-F10 [8]
  Activity: 86.2%
B16-F10 [9]
  Activity: 84.2%
B16-F10 [10]
  Activity: 5%
B16-F10 [11]
  IC50: 19 µM
B16-F10 [12]
  Activity: 11.3%

## CC1(C)CC[C@]2(C(=O)OCc3ccccc3)CC[C@]3(C)C(=CC[C@@H]4[C@@]5(C)C[C@@H](OC(=O)CCC(=O)O)[C@H](OC(=O)CCC(=O)O)C(C)(C)[C@@H]5CC[C@]43C)[C@@H]2C1
Protease
  IC50: 5.2 µM

## CC1(C)CC[C@]2(C(=O)O)CC[C@]3(C)C(=CC[C@@H]4[C@@]5(C)CC[C@H](OC(=O)c6ccccc6C(=O)O)C(C)(C)[C@@H]5CC[C@]43C)[C@@H]2C1
Protease
  IC50: 0.31 µM

## CCCCCC(=O)O[C@@H]1C[C@]2(C)[C@H]3CC=C4[C@@H]5CC(C)(C)CC[C@]5(C(=O)OCc5ccccc5)CC[C@@]4(C)[C@]3(C)CC[C@H]2C(C)(C)[C@H]1OC(=O)CCCCC
Protease
  IC50: 150 µM

## CC1(C)CC[C@]2(C(=O)O)CC[C@]3(C)C(=CC[C@@H]4[C@@]5(C)C[C@@H](O)[C@H](O)C(C)(C)[C@@H]5CC[C@]43C)[C@@H]2C1 [MASLINIC ACID]
B16-F10 [2]
  Activity: 2%
B16-F10 [3]
  Activity: 11.7%
B16-F10 [4]
  Activity: 89.8%
B16-F10 [5]
  Activity: 74.9%
B16-F10 [6]
  Activity: 21%
B16-F10 [7]
  Activity: 54.2%
B16-F10 [8]
  Activity: 68.8%
B16-F10 [9]
  Activity: 20.8%
B16-F10 [10]
  Activity: 10.9%
B16-F10 [11]
  IC50: 36.2 µM
B16-F10 [12]
  Activity: 8.3%
Protease
  IC50: 62.7 µM

## CC1(C)CC[C@]2(C(=O)O)CC[C@]3(C)C(=CC[C@@H]4[C@@]5(C)C[C@@H](OC(=O)c6ccccc6C(=O)O)[C@H](OC(=O)c6ccccc6C(=O)O)C(C)(C)[C@@H]5CC[C@]43C)[C@@H]2C1
Protease
  IC50: 2.3 µM
